Most compounds without a hit are left out; they make up all but 3% or so of the library.
S100A4 MyoIIA: S100A4-myosin IIA interaction inhibition; hit rate 0.14% among 360,000; AID 652163; S100A4/TAMRA-MyoIIA peptide fluorescence polarization; inhibition, % at 10.7 µM; P26447;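 active = mean inhibition of at least 70% across replicates, with every replicate also reaching that level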
Target sequence (P26447 whole entry, looked up): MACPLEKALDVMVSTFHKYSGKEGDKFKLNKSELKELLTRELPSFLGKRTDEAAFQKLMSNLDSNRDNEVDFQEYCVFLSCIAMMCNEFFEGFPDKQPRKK
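Assay system: human S100A4 monomer with TAMRA-labelled myosin IIA peptide / Buffer or medium: Calcium-containing HEPES buffer, pH 7.2 / Reagent: TAMRA-labelled myosin IIA heavy-chain peptide probe, 5 nM / Compound: one dose per compound / Timing: polarization read 5 min after assay mix addition, stable 5–60 min / Benchmarks: neutral control DMSO, positive control TFP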
Cneo AK release: causes C. neoformans cell lysis. adenylate kinase release luminescence, 4 h; normalised: neutral wells 0, clomiphene wells 100. lysis activity, % at 15 µM. hit rate 0.2% among 360,000. AID 651654;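 active = mean lysis activity across replicates of at least 80%, whatever share of replicates individually reach that level; inactive = mean lysis activity below 80%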
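Schedule: static 4 h at 37 °C with compound, 1 h detection; system: C. neoformans cells; benchmarks: Clomiphene as positive control; buffer or medium: fresh YPD medium; measure: luminescence rise reflecting yeast cell lysis; measured by: luminescent adenylate kinase detection reagent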
SIRT5 block: inhibitors of human sirtuin-5 desuccinylase; inhibition, % at 15 µM; hit rate 1.1% among 330,000; Q9NXA8; Purified SirT5, succinyl-peptide AMC, trypsin-coupled fluorescence; in the data active = inhibition above about 15%
Target sequence (Q9NXA8 whole entry, looked up): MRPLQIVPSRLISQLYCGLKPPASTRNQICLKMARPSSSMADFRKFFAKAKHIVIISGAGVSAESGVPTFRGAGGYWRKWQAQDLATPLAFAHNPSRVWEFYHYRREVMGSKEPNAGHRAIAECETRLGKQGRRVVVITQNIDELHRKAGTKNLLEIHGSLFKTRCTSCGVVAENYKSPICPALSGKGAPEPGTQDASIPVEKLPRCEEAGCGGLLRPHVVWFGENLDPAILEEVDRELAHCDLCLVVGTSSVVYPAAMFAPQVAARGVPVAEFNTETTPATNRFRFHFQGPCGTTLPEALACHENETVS
Ecoli rRNA inh: inhibits bacterial ribosomal RNA function over humanized ribosomes; E. coli WT GFP vs humanized-ribosome RFP mutants, fluorescence, 24 h; stronger effect = lower value; DMSO median 0, no signal -100; GFP signal change (wild-type ribosome), % (test concentration not listed); hit rate 1.6% among 350,000; AID 720706;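 active = significant combined selectivity score with lowered wild-type GFP, culture density cut under 30%, mutant RFP and density less affected; inactive = any of these conditions unmet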
C2C12 statin: suppression of simvastatin myotoxicity; C2C12 myotubes + simvastatin, ATP luminescence, 48 h; scaled: DMSO 0, geranylgeraniol control 100; rescue of ATP level, % at 7.49 µM; hit rate 0.78% among 330,000; AID 602340;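 active = mean ATP rescue above about 67%, or every replicate alone reaching that limit, limit read from the data, passing the limit was not always enough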;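 note: myotubes were challenged with 10 µM simvastatin during compound exposure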
PGC1a acetyl inh: modulators of PGC1a acetylation. hit rate 0.17% among 350,000. U2OS PGC1a acetylation, AlphaScreen anti-acetyl-lysine; with virally co-expressed GCN5 acetyltransferase. inhibition, % at 15.6 µM;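 active = every replicate shows inhibition of at least 40%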;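 note: 0% = neutral control wells and 100% = positive control wells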
Active calls of the source: *; ? = inconclusive; . = not tested or not shown.

SMILES | S100A4 MyoIIA | Cneo AK release | SIRT5 block | Ecoli rRNA inh | C2C12 statin | PGC1a acetyl inh
CCS(=O)(=O)Nc1ccc2c(c1)C(=O)N(C)[C@H]1CC[C@@H](CC(=O)N3CCN(C)CC3)O[C@H]1CO2 | 22.6 | 4.7 | 0.9 | -0.2 | -8.4 | 6.2
COc1ccc(NC(=O)N(C)C[C@H]2Oc3cc(C#CCC(C)C)ccc3S(=O)(=O)N([C@@H](C)CO)C[C@@H]2C)cc1 | 1.2 | -0.4 | 32.7* | -2.0 | -9.4 | -14.1
C[C@H]1CN([C@@H](C)CO)C(=O)c2cccc(NC(=O)NC3CCCCC3)c2O[C@@H]1CN(C)Cc1ccc(C(=O)O)cc1 | 3.6 | -2.9 | 24.7* | -2.0 | -10.3 | -6.8
CCc1noc(C)c1C(=O)OCC(=O)NCc1ccc(Cl)cc1 | -3.5 | -0.6 | 18.2* | 6.3 | -9.1 | 14.5
COc1cccc(C(=O)N(C)c2nnc(-c3ccncc3)s2)c1 | . | . | . | . | 82.3* | 35.5
COc1ccc2c(c1)CC(N1CCN(C)CC1)c1cc(OC)ccc1S2 (stereo not drawn) | -4.4 | . | . | -27.6 | . | .
C[C@@H]1CN([C@@H](C)CO)C(=O)c2c(c3ccccc3n2C)-c2ccccc2CO[C@@H]1CN(C)Cc1ccc(-c2ccccc2)cc1 | 5.0 | . | 17.0* | 4.2 | . | .
COc1ccccc1CN(C)C[C@@H]1OCc2ccccc2-c2c(n(C)c3ccccc23)C(=O)N([C@@H](C)CO)C[C@@H]1C | 3.5 | . | 7.1 | -4.9 | . | 6.0
C[C@H]1CN([C@@H](C)CO)C(=O)c2cc(NC(=O)Cc3cn(C)c4ccccc34)ccc2O[C@H]1CN(C)Cc1ccc(Oc2ccccc2)cc1 | -1.0 | 2.8 | 10.6 | -0.3 | . | 0.6
Cc1ccc(S(=O)(=O)N(C)C[C@H]2Oc3ccc(NC(=O)Nc4cccc5ccccc45)cc3CC(=O)N([C@@H](C)CO)C[C@H]2C)cc1 | -17.6 | -0.3 | 19.3* | 2.6 | 30.9 | 13.5
Cc1ccc(NC(=O)NCCN2CCCCC2)cc1 | -41.7 | -1.5 | -1.3 | 6.3 | -5.9 | -0.9
Cc1oc(-c2ccc(Cl)cc2)nc1CS(=O)CC(=O)NC1CCCCC1 (stereo not drawn) | -4.5 | -0.2 | -4.5 | 0.6 | 21.6 | .
CC(C)C#Cc1ccc([C@@H]2[C@@H](CO)N3C(=O)CN(C(=O)c4ccc5c(c4)OCO5)C[C@H]23)cc1 | 12.3 | . | 19.7* | 4.0 | . | -7.1
COc1cc(C2Nc3ccccc3C(=O)N2c2ccccc2)c(Br)cc1OCC(=O)O (stereo not drawn) | . | -1.1 | . | . | . | .
O=C(NCC[C@H]1CC[C@H](NS(=O)(=O)c2cccc(F)c2)[C@@H](CO)O1)Nc1cc(F)ccc1F | 4.6 | 1.4 | -1.0 | -6.6 | -9.1 | -9.3
Cc1ccccc1S(=O)(=O)NCC[C@H]1CC[C@H](NC(=O)C2CC2)[C@H](CO)O1 | 11.9 | -7.7 | 7.3 | 0.7 | -0.2 | -3.2
COCC(=O)N1CC[C@@H]2[C@H]1c1cc(-c3cccc(OC)c3)ccc1N(C)[C@H]2CO | 1.8 | 1.0 | 1.2 | 0.9 | 35.3 | -3.7
C[C@@H]1CCCCO[C@@H](CN(C)C)[C@H](C)CN([C@H](C)CO)C(=O)c2cc(NS(=O)(=O)c3cn(C)cn3)ccc2O1 | 21.2 | -0.5 | -1.4 | 1.3 | . | 0.3
CCNC(=O)[C@@H]1[C@@H](CO)[C@@H]2Cn3c(cccc3=O)[C@H]1N2Cc1cc(F)ccc1F | 1.4 | . | 1.8 | 0.8 | . | 0.9
C[C@H]1CN([C@@H](C)CO)S(=O)(=O)c2ccc(/C=C/c3ccccc3)cc2O[C@H]1CN(C)Cc1ccc(C(=O)O)cc1 | 8.5 | -2.5 | 19.4* | -7.9 | 7.9 | 15.5
COc1ccc(NC(=O)CC2C(=O)N(c3cccc(OC)c3)C(=O)N2C(C)C)cc1 (stereo not drawn) | -6.7 | 2.6 | -1.3 | 6.1 | 1.3 | 8.0
O=C(COc1cccc2ccccc12)NNC(=O)Nc1ccccc1 | 3.8 | -1.8 | . | -32.8* | 9.5 | -7.8
CCOC(=O)C1(CC2CCCCO2)CCN(Cc2nc(C(C)C)cs2)CC1 (stereo not drawn) | 5.0 | . | 0.6 | -29.4* | . | -7.5
S=C1Cc2ccccc2N1 | -0.3 | -1.8 | -3.5 | -11.4 | 73.7* | -7.0
CCC(C(=O)NCCCN1CCN(C)CC1)n1nc(C)c2sc3ccccc3c2c1=O (stereo not drawn) | -5.3 | 5.8 | -3.1 | 3.0 | 8.6 | -2.7
SMILES | S100A4 MyoIIA | Cneo AK release | SIRT5 block | Ecoli rRNA inh | C2C12 statin | PGC1a acetyl inh
O=C(CCc1ccccc1)N/N=C/c1cc(Br)ccc1O | 8.2 | . | -1.3 | -15.6* | . | .
COc1ccc(C#Cc2cnc3c(c2)C(=O)N([C@H](C)CO)C[C@@H](C)[C@H](CN(C)C(=O)CC2CC2)O3)cc1 | -1.6 | 4.1 | 1.0 | -3.0 | 0.7 | 10.3
C[C@@H]1CN([C@H](C)CO)C(=O)Cc2cc(NC(=O)CCCCCC(=O)Nc3ccccc3N)ccc2O[C@H]1CN(C)CC1CCCCC1 | 0.9 | -6.2 | . | 0.0 | 88.5* | -6.5
O=C(OCc1ccccn1)c1ccc(COc2ccc3ccccc3c2)o1 | -7.1 | -1.7 | 2.8 | -26.0* | 11.9 | 4.1
COC(=O)CCCC(=O)N1CCOCCN(C(=O)CCCC(=O)OC)CCOCC1 | . | 2.5 | . | . | 110.4* | 0.6
Cc1ccc(S(=O)(=O)N(C)C)cc1NS(=O)(=O)c1ccc(Cl)s1 | 27.6 | -0.2 | -6.8 | -44.6* | . | .
COc1ccc(C(=O)Nc2ccccc2NC(=O)c2ccc(OC)cc2)cc1 | 3.8 | 1.2 | -0.9 | . | 13.1 | .
C[C@@H]1CCCCO[C@@H](CN(C)Cc2ccc(C(F)(F)F)cc2)[C@H](C)CN([C@@H](C)CO)C(=O)c2cc(NC(=O)C3CCCCC3)ccc2O1 | . | -0.2 | . | -0.5 | . | -3.9
COc1ccccc1C1CCN(Cc2ccccc2)CC1 | -3.2 | -1.4 | -2.4 | 3.1 | -0.1 | 4.3
COc1cccc(-c2nc(N3CCN(C)CC3)c3ccccc3n2)c1O | 3.0 | . | -2.0 | -22.8* | ? | -14.6
O=C(Nc1ccc(NC(=O)c2ccco2)nc1)c1ccccn1 | . | -3.6 | . | . | 112.9* | 5.6
C[C@H](CO)N1C[C@H](C)[C@H](CN(C)C(=O)c2ccc3c(c2)OCO3)Oc2cc(-c3ccncc3)ccc2S1(=O)=O | 26.9 | -2.2 | 3.9 | 5.0 | -10.8 | 7.3
CCOC(=O)c1sc(NC(=O)CN(CC(C)C)CC(C)C)c(C(=O)OCC)c1C | . | 2.3 | . | . | 73.9* | -6.4
C=CCOc1ccc(CNc2ccc3[nH]c(=O)[nH]c3c2)cc1OCC | 1.5 | . | 6.2 | 3.6 | . | -4.4
CCc1noc(C)c1C(=O)Nc1nc(-c2cccs2)cs1 | -7.4 | -1.0 | 15.3* | -15.1 | 10.8 | -17.6
